This note sets out measurements from ChEMBL document CHEMBL1127606, “HIV-1 reverse transcriptase inhibitor design using artificial neural networks” (1994).

The target of test [1] is Human immunodeficiency virus type 1 reverse transcriptase (Human immunodeficiency virus 1) (UniProt Q72547). The test is described as follows: Inhibition of HIV-1 reverse transcriptase; - = inactive.
In test [2] the test system is MT4. The test is described as follows: RT activity in culture fluid at 10e-5 concentration of compound was tested on MT-4 cells infected by […]. It is filed as cell-based. The essentials: (§1)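 RT assay: infected MT-4 cells (H9/IIIB-derived HIV-1, 0.05–0.1 log10 EPCD50 per cell) were cultured 7 days with compound at 10^-4 or 10^-5 M. Reverse transcriptase activity in the culture fluid was measured and expressed as % of untreated infected control.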

Test [3] has as its system MT4. Put plainly: Content of viable cells at 10e-5 concentration of compound was tested on MT-4 cells infected by […]. The format is functional, Homo sapiens. The essentials:
(§2)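 Anti-HIV viable-cell assay: MT-4 lymphocytes infected with cell-free fluid from chronically HIV-1-infected H9/IIIB cultures at 0.05–0.1 log10 EPCD50 per cell. They were cultured 7 days with compound at 10^-4 or 10^-5 M. Viable cells were counted by 0.25% trypan blue exclusion and reported as % viable cells.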

Test [4] relates to MT4. The test is described as follows: Antigen p24 content in culture fluid at 10e-4 concentration of compound was tested on MT-4 cells infected by […]. The format is functional, Homo sapiens. The essentials: (§3)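 p24 assay: MT-4 cultures were infected with HIV-1 from chronically infected H9/IIIB cultures (0.05–0.1 log10 EPCD50 per cell) and held 7 days with compound at 10^-4 or 10^-5 M. Virus production was measured as p24 antigen in culture fluid by immunoenzymatic assay, in ng/mL.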

Test [5] deals with MT4. Put plainly: Number of infected cells at 10e-5 concentration of compound was tested on MT-4 cells infected by […]. It is filed as functional, Homo sapiens. The essentials: (§4)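 Infected-cell count: HIV-1 (H9/IIIB-derived fluid, 0.05–0.1 log10 EPCD50 per cell) was used to infect MT-4 lymphocytes, which were then grown 7 days with compound at 10^-4 or 10^-5 M. Cells expressing viral antigens on their surface membranes were scored by indirect immunofluorescence with anti-HIV-1 antibodies, as % of cells.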

Test [6] has as its system MT4. Put plainly: Content of viable cells at 10e-4 concentration of compound was tested on MT-4 cells infected by […]. The format is functional, Homo sapiens. The essentials: as §2
Test [7] has as its system MT4. Put plainly: Number of infected cells at 10e-4 concentration of compound was tested on MT-4 cells infected by […]. It is filed as functional, Homo sapiens. The essentials:
as §4

In test [8] the test system is MT4. The test is described as follows: RT activity in culture fluid at 10e-4 concentration of compound was tested on MT-4 cells infected by […]. It is filed as cell-based. The essentials:
as §1

Test [9] concerns MT4. The test is described as follows: Cytotoxic concentration for 50% death of uninfected MT-4 cell culture.
The subject of test [10] is MT4. Put plainly: Antigen p24 content in culture fluid at 10e-5 concentration of compound was tested on MT-4 cells infected by […]. The format is functional, Homo sapiens. The essentials: as §3
The subject of test [11] is MT4. Put plainly: Cytotoxic concentration for 50% death of MT-4 cell culture infected by HIV-1/ IIIB. The format is functional, Homo sapiens.

Each structure is given as a SMILES string. Active and inactive are the calls of the source. The rule behind the calls is not given here.

With `CC(=O)N[C@@H]1C=C[C@@H](n2cc(C)c(=O)[nH]c2=O)OC1`, the outcome in test [1] was inactive.
The same measure, in the same setting: to `O=c1ccn(C2OC(CO)C=C2F)c(=O)[nH]1` (stereo unspecified) belongs “inactive”.
Regarding `COC(=O)C(C)NP(=O)(OCC1OC(n2cc(C)c(=O)[nH]c2=O)CC1F)OCC(Cl)(Cl)Cl` (stereo unspecified), in test [1], the outcome was inactive.
Still for that read-out and setting: the value for `CC(=O)O[C@H]1C=C[C@@H](n2cc(C)c(=O)[nH]c2=O)OC1` was “inactive”.
Regarding `O=c1ccn(C2OC(CO)C(F)C2F)c(=O)[nH]1` (stereo unspecified), the result in [1] was inactive.
Same read-out and setting: to `Cc1cn(C2C=C[C@@H](N=[N+]=[N-])CO2)c(=O)[nH]c1=O` (single isomer, unassigned) belongs “inactive”; to `COC(=O)C(NP(=O)(OCC1OC(n2cc(C)c(=O)[nH]c2=O)CC1F)OCC(Cl)(Cl)Cl)C(C)C` (stereo unspecified), “inactive”; to `Cc1cn(C2C=C[C@H](O)[C@@H](CO)O2)c(=O)[nH]c1=O` (single isomer, unassigned), “inactive”.
As for `COC1=NC(OC)=C([N+](=O)[O-])C(CC(C)=O)N1CC(O)CO` (stereo unspecified), the values for the RT activity in the test with MT4 [2] and in the test with MT4 [8] were 18.7% and 20.9%, respectively. For the same compound, the results for the Viable cells with MT4 [3] and with MT4 [6] were 83.2% and 85.1%, respectively. Moreover, the “Antigen p24 content” value came to 0.87 ng/mL with MT4 [4] and 0.77 ng/mL in the test on MT4 [10]. In addition, the results for the “No. of infected cells” value in the test on MT4 [5] and in the test on MT4 [7] were 2.8% and 3.6%, respectively. Moreover, the CTC50 with MT4 [9] turned out to be 0.0466 M.
`CC(=O)N[C@@H]1C=C[C@@H](n2cc(C)c(=O)[nH]c2=O)O[C@@H]1CO`: the outcome in test [1] was inactive.
Take `Cc1cn([C@@H]2O[C@H](CO)[C@@H](N=[N+]=[N-])[C@H]2F)c(=O)[nH]c1=O`: the outcome in test [1] was inactive.
`Cc1cn([C@H]2C[C@H](N=[N+]=[N-])[C@@H](CO)O2)c(=O)[nH]c1=O` [ZIDOVUDINE]: the RT activity in the test with MT4 [2] turned out to be 17%; in the test with MT4 [8], 19.2%. Besides, the Viable cells worked out at 69.7% in the test on MT4 [3] and 78.6% in the test with MT4 [6]. In addition, the “Antigen p24 content” value in the test with MT4 [4] came out at 0.82 ng/mL; in the test on MT4 [10] it was 0.68 ng/mL. The “No. of infected cells” value with MT4 [5] came out at 2.1%; in the test with MT4 [7] it was 2.9%. In addition, the CTC50 with MT4 [9] is reported as 0.0053 M.
With `COC(=O)C(Cc1ccccc1)NP(=O)(NC(Cc1ccccc1)C(=O)OC)OCC1OC(n2cc(C)c(=O)[nH]c2=O)CC1F` (stereo unspecified), in test [1], the outcome was inactive.
On the same count and under the same terms, to `Cc1cn([C@@H]2O[C@H](CO)C=C2F)c(=O)[nH]c1=O` belongs “inactive”.
On the same count and under the same terms, to `Cc1cn([C@H]2C=C[C@@H](N=[N+]=[N-])[C@@H](CO)O2)c(=O)[nH]c1=O` belongs “inactive”; to `Cc1cn([C@@H]2C=CC(O)CO2)c(=O)[nH]c1=O` (single isomer, unassigned), “inactive”.
On the same count and under the same terms, the value for `Nc1nc(=O)n(C2OC(CO)CC2F)cc1F` (stereo unspecified) was “inactive”; that for `CCc1cc(CCN2C(=O)c3ccccc3C2=O)c(O)nc1C` was “inactive”.
In the case of `Cc1cn([C@@H]2C=C[C@@H](N=[N+]=[N-])[C@@H](CO)O2)c(=O)[nH]c1=O`, the result in test [1] was inactive.
For the compound `COC1=NC(CC(C)=O)N=C(OC)C1(CC(O)CO)[N+](=O)[O-]` (stereo unspecified), the RT activity in the test with MT4 [2] turned out to be 82.5%; in the test with MT4 [8], 84.3%. Further, the Viable cells in the test with MT4 [3] stood at 52.1%; in the test on MT4 [6], 37.3%. The “Antigen p24 content” value with MT4 [4] was determined as 1.92 ng/mL; with MT4 [10], 1.87 ng/mL. Besides, the “No. of infected cells” value with MT4 [5] turned out to be 12.6%; with MT4 [7], 19.7%. Also, the CTC50 with MT4 [9] is 0.058 M.
On to `CC(=O)OC[C@H]1O[C@H](n2cc(C)c(=O)[nH]c2=O)C=C[C@@H]1OC(C)=O`, for which the result in test [1] was inactive.
In the test on MT4 [11], `COc1nc(CC(C)=O)nc(OC)c1CC(O)CO` (stereo unspecified) had a CTC50 of 78 µM.
On to `CC(=O)O[C@H]1C=C[C@H](n2cc(C)c(=O)[nH]c2=O)O[C@@H]1CO`, for which the outcome in test [1] was inactive.
On the same count and under the same terms, the value for `Cc1cn([C@@H]2O[C@H](CO)C[C@H]2F)c(=O)[nH]c1=O` was “inactive”; that for `Cc1cn(C2C=C[C@@H](O)[C@@H](CO)O2)c(=O)[nH]c1=O` (single isomer, unassigned) was “inactive”.
Take `O=c1ccn(C2OC(CO)CC2F)c(=O)[nH]1` (stereo unspecified): the outcome in test [1] was inactive.
In the case of `CC(=O)N[C@@H]1C=C[C@H](n2cc(C)c(=O)[nH]c2=O)O[C@@H]1CO`, in [1], the result was inactive.
